How the values were obtained:
Type in all cases: cell-based
HIV-1 NL4-3 Nanoluc-sec = details: for SI, selectivity index, calculated as CC50/EC50: CC50 (MT4) / EC50 (HIV-1 in MT4)
[1] = Cytotoxicity against U937 cell; details: human, U937 cells
Outline: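 Cells cultured 3 days with test compound over a concentration range. Viability read by CytoTox-Glo cytotoxicity assay per manufacturer's protocol, same method as for MT4 cells. CC50 taken as the concentration giving 50% reduction in cell viability.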

[2] = test system: T cell latent HIV-1 model JLat-A2; experiment: FACS analysis of GFP-expressing J-Lat; details: JLat-A2, 10 and 50 nM, 72 h
Outline: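 J-Lat (A2) latently infected cells at 1×10⁶ cells/well, incubated with test compounds at various concentrations, 37 °C, 72 h. GFP-expressing cells scored by flow cytometry.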

[3] = CytoTox-Glo cytotoxicity assay in MT4 cells; details: human

Row | SMILES | SI, selectivity index, calculated as CC50/EC50 (HIV-1 NL4-3 Nanoluc-sec) | other results
1 | CC(=O)O[C@H]1C(C)=C[C@]23C(=O)[C@@H](C=C(C)[C@@H](OC(=O)c4ccccc4)[C@]12O)[C@H]1[C@@H](C[C@H]3C)C1(C)C [Compound 3, kansuiphorin C] | >23 | –
2 | CC1=C[C@]23C(=O)[C@@H](C=C(CO)[C@@H](O)[C@]2(O)[C@H]1OC(=O)c1ccc2ccccc2c1)[C@H]1[C@@H](C[C@H]3C)C1(C)C [Compound 23, 3-(2-Naphthoyl)ingenol] | >6153 | CC50 at 3 days [1]: > 2000 nM; activation of green fluorescent protein (GFP) expression [2]: comparable potency
3 | CCCCCCCCCCCC(=O)O[C@@]12C[C@@H](C)[C@]34C=C(C)[C@H](O)[C@@]3(O)[C@H](O)C(CO)=C[C@H](C4=O)[C@@H]1C2(C)C [Compound 11, 13-oxyingenol-13-dodecanoate] | >273 | –
4 | CC1=C[C@@H]2C(=O)[C@]3(C=C(C)[C@H](OC(=O)c4ccc5ccccc5c4)[C@@]3(O)[C@@H]1O)[C@H](C)C[C@@H]1[C@H]2C1(C)C [Compound 14a, 3-(2-Naphthoyl)-20-deoxyingenol] | >543 | –
5 | C/C=C(\C)C(=O)O[C@H]1C(C)=C[C@]23C(=O)[C@@H](C=C(C)[C@@H](O)[C@]12O)[C@H]1[C@@H](C[C@H]3C)C1(C)C [Compound 16, 3-Tigloyl-20-deoxyingenol] | >46 | CC50 at 3 days [3]: > 9.7 µM
6 | COc1ccc(C(=O)O[C@H]2C(C)=C[C@]34C(=O)[C@@H](C=C(C)[C@@H](O)[C@]23O)[C@H]2[C@@H](C[C@H]4C)C2(C)C)cc1 [Compound 12a, 3-(p-Methoxybenzoyl)-20-deoxyingenol] | >64 | –
7 | C=C1[C@H](OC(=O)c2ccccc2)[C@H]2[C@@H](OC(C)=O)[C@](C)(O)[C@H](OC(C)=O)[C@]2(O)C(=O)[C@@H](C)[C@H]2O[C@@H]2C(C)(C)C(=O)[C@H](O)[C@H]1OC(=O)c1ccccc1 [Compound 7, kansuinin C] | – | anti-HIV activity (HIV-1 NL4-3 Nanoluc-sec; jatrophane diterpenoids isolated from E3-fraction): no anti-HIV activity
8 | C/C=C/C(=O)O[C@@H]1C(C)=C[C@@H]2C(=O)[C@]3(C=C(C)[C@H](O)[C@@]13O)[C@H](C)C[C@@H]1[C@H]2C1(C)C [Compound 15b, 5-crotonoyl-20-deoxyingenol] | >16 | –
9 | C/C=C/C(=O)O[C@H]1C(C)=C[C@]23C(=O)[C@@H](C=C(C)[C@@H](O)[C@]12O)[C@H]1[C@@H](C[C@H]3C)C1(C)C [Compound 15a, 3-Crotonoyl-20-deoxyingenol] | >17 | –
10 | CC1=C[C@@H]2C(=O)[C@]3(C=C(C)[C@H](O)[C@@]3(O)[C@@H]1OC(=O)c1ccccc1)[C@H](C)C[C@@H]1[C@H]2C1(C)C [Compound 1, 5-O-benzoyl-20-deoxyingenol] | >216 | –
11 | CCCCCCCCCCCC(=O)O[C@@]12C[C@@H](C)[C@]34C=C(C)[C@H](OC(=O)C(C)C(C)C)[C@@]3(O)[C@H](O)C(CO)=C[C@H](C4=O)[C@@H]1C2(C)C (some centres unmarked) [Compound 5, 3-O-(2,3-dimethylbutanoyl)-13-O-dodecanoylingenol] | >7500 | –
12 | C/C=C(/C)C(=O)O[C@H]1C(C)=C[C@]23C(=O)[C@@H](C=C(CO)[C@@H](O)[C@]12O)[C@H]1[C@@H](C[C@H]3C)C1(C)C [Compound 22, 3-Angeloylingenol] | >2067 | activation of green fluorescent protein (GFP) expression [2]: comparable potency
13 | C/C=C(/C)C(=O)O[C@H]1C(C)=C[C@]23C(=O)[C@@H](C=C(C)[C@@H](O)[C@]12O)[C@H]1[C@@H](C[C@H]3C)C1(C)C [Compound 17, 3-angeloyl-20-deoxyingenol] | >22.8 | –
14 | CC1=C[C@@H]2C(=O)[C@]3(C=C(C)[C@H](O)[C@@]3(O)[C@@H]1OC(=O)/C=C/c1ccccc1)[C@H](C)C[C@@H]1[C@H]2C1(C)C [Compound 13b, 5-(trans-cinnamoyl)-20-deoxyingenol] | >22 | –
15 | CC(=O)OCC1=C[C@@H]2C(=O)[C@]3(C=C(C)[C@H](O)[C@@]3(O)[C@@H]1O)[C@H](C)C[C@@H]1[C@H]2C1(C)C [Compound 4, ingenol monoacetate] | >10 | –
16 | CC1=C[C@@H]2C(=O)[C@]3(C=C(C)[C@H](OC(=O)c4ccccc4)[C@@]3(O)[C@@H]1O)[C@H](C)C[C@@H]1[C@H]2C1(C)C [Compound 2, 3-O-benzoyl-20-deoxyingenol] | >302 | –
17 | CCCCCCCC(=O)O[C@H]1C(C)=C[C@]23C(=O)[C@@H](C=C(C)[C@@H](O)[C@]12O)[C@H]1[C@@H](C[C@H]3C)C1(C)C [Compound 18, 3-Octanoyl-20-deoxyingenol] | >59.9 | –
18 | CC1=C[C@@H]2C(=O)[C@]3(C=C(C)[C@H](OC(=O)/C=C/c4ccccc4)[C@@]3(O)[C@@H]1O)[C@H](C)C[C@@H]1[C@H]2C1(C)C [Compound 13a, 3-(trans-Cinnamoyl)-20-deoxyingenol] | >45 | –
19 | COc1ccc(C(=O)O[C@@H]2C(C)=C[C@@H]3C(=O)[C@]4(C=C(C)[C@H](O)[C@@]24O)[C@H](C)C[C@@H]2[C@H]3C2(C)C)cc1 [Compound 12b, 5-(p-methoxybenzoyl)-20-deoxyingenol] | >20 | –
